This is a sample that favours compounds with a hit; in the whole collection about 4.8% have one here.
WT yeast gro inh = growth inhibition of WT yeast, mitochondrial fusion screen | actives 2.1% (n = 190,000) | mitochondrial fusion phenotypic screen, WT strain | AID 1362 | inhibition, % at 10 µM; in the data active = inhibition above about 58%; tested in S. cerevisiae
SUMO Mot1 rescue = blocks SUMOylation pathway, rescuing yeast Mot1-301 growth | actives 1% (n = 320,000) | growth rescue, % at 18.8 µM | S. cerevisiae Mot1-301 growth rescue, ATP luminescence, 38.5C; percent above DMSO median, 100 means doubled;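 active = every valid replicate shows activation above 250% relative to neutral control wells; inactive = the rest, any valid replicate at or below 250%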;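 note: OY570 slx delta 5 strain wells were the positive control but not used for scaling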
Efflux pump mplx = inhibitors of Candida antifungal efflux pumps expressed in yeast; inhibition, % at 10 µM; S. cerevisiae Candida pump triplex, Nile Red efflux; actives 0.44% (n = 330,000);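 active = plate passing quality check with inhibition over a set limit, or well fluorescence over plate mean plus 4 SD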;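 note: Nile Red retained in pooled yeast measured as flow cytometry median fluorescence; 0% = buffer negative control and 100% = Enniatin B positive control; higher means more Nile Red kept so more efflux inhibition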
T cruzi inh = blocks replication of Trypanosoma cruzi; T. cruzi beta-gal in NIH3T3, luminescence, 90 h; inhibition, % (concentration not given with the values); actives 1.4% (n = 300,000); AID 1885;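 active = mean inhibition across valid replicates above about 55%, limit read from the data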;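 note: signal also drops with host cell toxicity which is not excluded here; 0% = plate median of DMSO wells and 100% = zero luminescence signal; higher percent means less beta-gal luminescence so fewer parasites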
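System – NIH/3T3 host cells with β-galactosidase reporter T. cruzi · Doses – single 50 nL compound addition per well in DMSO · Reagent – 5000 T. cruzi trypomastigotes/well · Medium – Low-serum DMEM with 2% FBS · Timing – ≥90 h infection period, 3 h prior cell attachment · Evaluation – parasite load inhibition, % · Technique – GalScreen luminescence, 60 min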
Beta apoptosis = blocks beta cell apoptosis | INS-1E cytokine-induced death, ATP luminescence, 48 h; percent of positive-control rescue, neutral wells zero | protection from apoptosis, % (no concentration beside the values) | actives 0.8% (n = 300,000) | AID 435005;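 active = Every replicate reaches about 75%, or at least half do and their mean reaches it too, limit read from the data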;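 note: 0% = cytokine-treated negative control wells and 100% = positive control rescue; higher means more ATP so stronger rescue from cytokine killing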
CSC inhib = cancer stem cell inhibition; AID 2717; inhibition, % at 7.5 µM; actives 1.1% (n = 300,000); cancer stem cell-like cells viability, luminescence; in the data active = inhibition above about 75%; tested in HMLE shEcad cells
Active calls of the source: *; ? = inconclusive; / = not tested or not shown.

SMILES	WT yeast gro inh	SUMO Mot1 rescue	Efflux pump mplx	T cruzi inh	Beta apoptosis	CSC inhib
COC(=O)C1=C(C)N(Cc2ccccc2)C(=NCc2ccccc2)N[C@H]1c1cccc(C(F)(F)F)c1	/	-41.2	0.5	/	112.9*	121.9*
CN(CC(=O)Nc1ccc(Cl)c(C(F)(F)F)c1)C(=O)c1ccc(OCC2CCCO2)cc1 (configuration not stated)	/	34.8	0.1	12.2	-0.3	-6.4
c1ccc(-c2ccc(-c3nc(-c4ccccn4)no3)cc2)cc1	77.9*	-69.9	0.1	8.3	70.4	-9.8
O=C(c1cc(-c2ccc(Cl)cc2Cl)on1)N1CCCC1	/	-0.9	0.1	2.8	3.5	-0.9
COC(=O)C(NC(=O)c1ccccc1C(=O)O)c1ccc2ccccc2c1 (configuration not stated)	/	2.5	0.0	-17.5	-0.6	-19.3
CC1=NN(c2ccccc2)C(=O)/C1=C/c1cccc(C)c1	/	-8.3	0.0	-4.1	-1.6	-2.5
O=C(O)CCC(=O)NNC(=O)c1cccs1	-1.4	-12.9	0.1	-18.2	-7.2	-1.6
N#CC1=C(N)OC2=C(C(=O)CC(c3ccccc3)C2)C1c1cccnc1 (configuration not stated)	-9.2	-7.9	0.0	54.8*	-6.3	-8.8
O=C1OC(c2cccs2)=N/C1=C/c1ccc(-c2cccc(C(=O)O)c2)o1	2.5	/	/	/	/	/
Fc1cccc(/C=N/Nc2ccc3ccccc3n2)c1	20.2	10.1	0.0	29.8	0.2	-2.6
O=C1c2cccc3c(N4CCCCC4)ccc(c23)C(=O)N1c1ccccn1	-7.9	1.7	0.2	8.7	3.9	-2.7
O=C(O)c1ccc([N+](=O)[O-])c(CS(=O)(=O)c2ccccc2)c1	/	-3.7	-0.4	-0.6	-2.6	-16.3
NS(=O)(=O)c1ccc(CCNC(=O)C2CCCN2S(=O)(=O)c2cccc3nsnc23)cc1 (configuration not stated)	/	6.8	-0.2	-6.5	-0.3	-5.8
Cc1c(C)n(CCN(C)C)c2ncnc(NCc3ccccc3)c12	/	-4.6	-0.1	-2.9	-8.1	-1.5
CN(C)CCNc1c2c(c(C#N)c3nc4ccccc4n13)CCCC2	-5.9	7.9	0.0	61.8*	-3.5	-24.7
CN1c2ccccc2N(C)C1(C)c1cccc2ccccc12	9.2	6.5	-0.4	58.2*	11.6	3.8
Cc1cccc(N2CCN(C(=O)c3ccc4nc(N5CCCCC5)sc4c3)CC2)c1C	/	10.0	0.0	39.4	12.4	83.6*
Cc1ccc(-n2c(C)cc(C3=NNC(=NC4CC4)SC3)c2C)cc1C	77.9*	-2.0	0.1	17.0	21.0	45.8
OCCN(Cc1ccccc1)C(=S)NC1CCCCC1	5.2	105.9	0.1	-1.1	-4.2	1.8
C/C(=N\NC(=O)C(=O)Nc1cccc(Cl)c1)c1ccncc1	-20.9	-4.6	0.3	-115.9	80.9*	36.5
O=C(NC(=S)NC1C2CC3CC(C2)CC1C3)C12CC3CC(CC(C3)C1)C2 (configuration not stated)	63.1*	-1.2	-0.1	30.0	5.4	54.0
O=C(CN1C(=O)C2CC=CCC2C1=O)Nc1ccc(S(=O)(=O)N2CCOCC2)cc1 (configuration not stated)	-39.0	296.7*	0.0	-5.6	-2.1	-2.1
COc1cc(C2NC(=S)NC(C)=C2C(=O)Nc2cc(C)cc(C)c2)ccc1O (configuration not stated)	/	-28.0	0.2	-4.3	2.4	17.8
c1ccc(-c2nnc(-c3ccccc3)nn2)cc1	/	-14.8	0.0	-1.6	-4.5	1.9
COCCCNCCCCOc1ccc(Br)cc1C	31.9	269.3*	-0.3	45.0	-1.1	49.8
SMILES	WT yeast gro inh	SUMO Mot1 rescue	Efflux pump mplx	T cruzi inh	Beta apoptosis	CSC inhib
CC1CCC(NC(=O)c2cc3c(s2)CCCC3)CC1 (configuration not stated)	/	250.4	0.1	3.8	4.2	-3.2
Cc1nn(Cc2ccccc2)c(C)c1NC(=O)Cn1nc([N+](=O)[O-])c(Cl)c1C	0.4	-1.3	-0.1	16.6	-7.6	-12.0
O=c1[nH]c(=O)n(Cc2ccco2)c2c1C(C(F)(F)F)(C(F)(F)F)N=C(Cc1ccccc1)N2	62.3*	8.1	0.2	7.2	7.7	-10.9
CCOC(=O)C1CCC(CN(Cc2ccccc2C)S(=O)(=O)c2ccc([N+](=O)[O-])cc2)CC1 (configuration not stated)	74.1*	19.2	-0.1	37.0	-0.6	0.6
O=C(c1ccc(COc2c(F)c(F)cc(F)c2F)o1)N1CCN(c2ccc(Cl)cc2)CC1	50.4	-12.1	-0.1	47.4	/	-0.6
Oc1ccc(/C=N/Nc2ccccc2)cc1	20.6	13.3	-0.2	-3.4	-1.2	16.2
C=CCSc1nnc(NC(=O)c2nc(SCC)ncc2Cl)s1	3.9	9.9	0.0	-8.0	5.7	10.2
Oc1[nH]c2ccc(Br)cc2c1N=Nc1ccc(C(F)(F)F)cn1	47.7	57.8	0.2	74.6*	23.0	32.2
CN(C)C(=O)[C@H]1C[C@H]1[C@@H](O)[C@H](CO)NC(=O)[C@H](COCc1ccccc1)NC(=O)OC(C)(C)C	/	-5.0	-0.2	-18.9	1.7	-5.6
C[C@]12CCC3C(CC=C4C[C@@H](O)CC[C@@]43C)C1CCC2[C@]1(C)CCC(=O)O1 (some centres not stated)	18.0	0.1	0.0	-27.0	-1.7	/
CCCCn1c2c(c(=N)c3c1CCC3)CCC2	23.4	-8.6	0.0	/	48.0	-9.2
COCCN1Cc2cccc(C(=O)NC3CCCCCC3)c2C1=O	70.8*	6.5	0.0	9.3	-5.3	-4.6
Cc1nn(Cc2ccc(Cl)c(Cl)c2)c(C)c1NC(=O)c1cc(-c2ccc3c(c2)OCO3)on1	43.3	-0.9	0.1	?	18.7	80.6*
CCOc1ccccc1NC(=O)C1CCN(C(=O)C2CC(=O)N(c3ccc(C)cc3)C2)CC1 (configuration not stated)	/	14.4	0.1	10.0	-3.4	-18.0
O=C1c2ccc3c4c(ccc(c24)C(=O)N1CCCCO)C(=O)N(CCCCO)C3=O	52.6	/	/	68.4*	/	/
CCc1cc2c(=O)[nH]c(-c3ccccn3)nc2s1	47.0	4.6	0.1	59.6*	66.4	/
COc1ccccc1CCNC(=O)C(=O)c1cn(CC(=O)N2CCOCC2)c2ccccc12	/	4.6	0.0	-5.0	2.4	1.0
CN(c1ccc(C(=O)Nc2ccc(Cl)cn2)cc1)S(=O)(=O)c1ccccc1	24.8	6.0	0.1	24.3	-1.2	9.8
CCOC(=O)/C(=N\Nc1ccc(Br)cc1)N1CC(C)OC(C)C1 (configuration not stated)	/	428.1*	0.0	-2.3	5.1	51.5
N#C/C(=N\O)c1nc2ccccc2s1	7.8	-12.1	0.2	-0.6	-3.9	9.0
C/C(=N\OCC(=O)NC12CC3CC(CC(C3)C1)C2)c1cc2ccccc2o1	65.8*	-6.8	0.2	37.9	-0.3	29.4
Cc1cc(OCC(=O)Nc2sc3c(c2C#N)CC(C)(C)NC3(C)C)c(C(C)C)cc1Cl	/	-39.1	0.0	51.0	6.6	55.5
CCN(CC)CCn1c(=N)n(CCOc2ccccc2)c2ccccc21	3.6	-0.8	0.4	69.0*	-1.0	41.0
O=C(CN(C(=O)CNC(=O)c1ccco1)c1ccc(F)cc1)NC1CCCC1	/	4.8	-0.3	-5.2	-1.0	/

Source: PubChem (several laboratories)
